Results collected from several papers.
Lines come from different studies, so protocols differ.
Target: Myosin light chain kinase, smooth muscle (MYLK, Homo sapiens, UniProt Q15746)

CNC(=O)Nc1ccc2c(c1)[C@@]1(CC2)OC(=O)N(CC(=O)N(Cc2ccc(F)cc2)[C@@H](C)C(F)(F)F)C1=O  remaining binding (cell-free assay, competition with immobilised ligand; 1 µM): 88%
CN(c1ncccc1CNc1nc(Nc2ccc3c(c2)CC(=O)N3)ncc1C(F)(F)F)S(C)(=O)=O  inhibition (enzyme activity, inhibitor; 1 µM): 16.6%
Cn1cncc1C1=CN(c2ncnc3[nH]cnc23)CCS1  inhibition (enzyme activity, inhibitor, radiometric; 2 µM): 91.1%
COCCOc1nc(-c2ccc(Cl)nc2)nc2c1CN(C(=O)c1ncn3ccccc13)CC2  remaining binding (cell-free assay, competition with immobilised ligand; 0.1 µM): 70%
Oc1cccc(-c2nc(N3CCOCC3)c3oc4ncccc4c3n2)c1  remaining signal (cell-free assay; 0.5 µM): 77.1%
CCN1CCN(Cc2ccc(NC(=O)c3ccc(C)c(Oc4ccnc5[nH]ccc45)c3)cc2C(F)(F)F)CC1  inhibition (target engagement in cells, inhibitor, chemoproteomics; Huh-7; 1 µM): -23.4%
CC(C)(C)C(=O)c1sc(NC2CCCCC2)nc1N  remaining activity (enzyme activity, inhibitor; 10 µM): 74%
Cn1nc(C(=O)NCc2ccc(C(=O)O)cc2)cc1-c1ccc2[nH]ccc2c1  remaining binding (cell-free assay, competition with immobilised ligand; 0.1 µM): 62%
N#CCCc1ccc2c(c1)-c1[nH]c3ccc([N+](=O)[O-])cc3c1CC(=O)N2  remaining signal (cell-free assay; 0.5 µM): 95.2%
CCN(CC)c1ccc(C2=NNC(=O)CC2C)cc1[N+](=O)[O-] (centres unmarked)  remaining activity (enzyme activity, inhibitor; 10 µM): 90%
Nc1nc(NC2CCCCC2)sc1C(=O)c1ccccc1  remaining activity (enzyme activity, inhibitor; 10 µM): 44%
C[S+]([O-])c1ccc(-c2nc(-c3ccncc3)c(-c3ccc(F)cc3)[nH]2)cc1 (centres unmarked)  remaining signal (cell-free assay; 0.5 µM): 101%
C[C@H](NC(=O)c1cnc2n1[C@](C)(Cc1ccc(C#N)cc1)C(=O)N2c1cc(Cl)c(F)c(Cl)c1)C(=O)NC1(c2ccccn2)CC1  remaining binding (cell-free assay, competition with immobilised ligand; 1 µM): 100%
Cn1c(=O)n(-c2ccc(C(C)(C)C#N)cc2)c2c3cc(-c4cnc5ccccc5c4)ccc3ncc21  remaining activity (enzyme activity, inhibitor; 10 µM): 109%
Cn1c2c(Cl)c(Cl)ccc2c2cc(N)[nH]c(=O)c21  ΔTm (thermal stability, DSF; 10 µM): 0.1 °C
O=C(NC[C@@H]1[C@H]2CN(C(=O)OCc3cc(C(F)(F)F)cc(C(F)(F)F)c3)C[C@@H]12)c1ccc2[nH]nnc2c1  remaining binding (cell-free assay, competition with immobilised ligand; 1 µM): 88%
Cc1sc(C(=O)NC2COC2)cc1-n1cc(NC(=O)Nc2c(F)cccc2Cl)cn1  remaining activity (enzyme activity, inhibitor; 10 µM): 103%
CN(C)c1ncnc(-c2ccc3nc(Nc4cc(CN5CCN(C(=O)CC(F)(F)F)CC5)ccn4)[nH]c3c2)c1Cl  remaining binding (cell-free assay, competition with immobilised ligand; 1 µM): 68%
Cc1cc(NC(=O)c2cccc3cc(-c4cccc5[nH]nc(N)c45)ccc23)ccc1F  activity vs control (enzyme activity, inhibitor; 0.1 µM): 89%
Cc1cnn2ncc(-c3ccnc(N(C)C)n3)c2c1  remaining binding (binding; 1 µM): 99%
O=C(Nc1cccnn1)N1CCC(=Cc2cccc(Oc3ccc(C(F)(F)F)cn3)c2)CC1  remaining binding (cell-free assay, competition with immobilised ligand; 1 µM): 100%
Oc1cccc(-c2nc(N3CCOCC3)c3oc4ncccc4c3n2)c1  remaining activity (enzyme activity, inhibitor; 10 µM): 48%
CC(C)(C)c1nc(-c2cccc(NS(=O)(=O)c3c(F)cccc3F)c2F)c(-c2ccnc(N)n2)s1  remaining activity (enzyme activity, inhibitor, radiometric; 1 µM): 74%
Cn1cnc(Br)c1C1=CN(c2ncnc3[nH]cnc23)CCS1  inhibition (enzyme activity, inhibitor, radiometric; 2 µM): 93.4%
Cc1nc(N2CC[C@@H](O)C2)ncc1-c1cc(C(F)(F)F)cc2[nH]ncc12  remaining binding (binding, competition with immobilised ligand; 1 µM): 100%
COc1cc(Nc2cnc(C#N)c(O[C@H](C)CN(C)C)n2)ncc1-c1cnn(C)c1  remaining activity (enzyme activity, inhibitor, radiometric; 1 µM): 80%
